Measured values taken from ChEMBL document CHEMBL1124321, “Design of potent linear alpha-melanotropin 4-10 analogues modified in positions 5 and 10” (J Med Chem, 1989).
Non-standard residues stand in square brackets, D forms with d. Residues, ends and D or L forms follow the SMILES beside them. Nle = CCCC[C@H](N)C(=O)O

How the values were obtained:
[1] = test system: Melanocyte-stimulating hormone receptor (Rana pipiens); experiment: In vitro potency in frog (Rana pipiens) skin assay relative to alpha-MSH
lizard = experiment: In vitro potency in lizard (Anolis carolinensis) skin bioassay relative to alpha-MSH; format: functional
Outline: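 Isolated skins incubated in vitro with peptide across the full log dose-response range. Darkening from melanosome dispersion into melanophore dendrites is read as surface reflectance on a reflectometer and expressed as percent response versus the time-zero value. Each point is a mean ± SE of 6 or more skins. Potency is taken from the dose-response curves relative to α-MSH.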

SMILES | Activity [1] | Activity (lizard)
CCCC[C@H](NC(C)=O)C(=O)N[C@@H](CC(=O)O)C(=O)N[C@@H](Cc1c[nH]cn1)C(=O)N[C@H](Cc1ccccc1)C(=O)N[C@@H](CCCN=C(N)N)C(=O)N[C@@H](Cc1c[nH]c2ccccc12)C(=O)N[C@@H](CCCN)C(N)=O | 0.9 | 10
CCCC[C@H](NC(C)=O)C(=O)N[C@@H](CCC(=O)O)C(=O)N[C@@H](Cc1c[nH]cn1)C(=O)N[C@H](Cc1ccccc1)C(=O)N[C@@H](CCCN=C(N)N)C(=O)N[C@@H](Cc1c[nH]c2ccccc12)C(=O)N[C@@H](CCCN)C(N)=O | 0.6 | 8
CCCC[C@H](NC(C)=O)C(=O)N[C@@H](CC(=O)O)C(=O)N[C@@H](Cc1c[nH]cn1)C(=O)N[C@H](Cc1ccccc1)C(=O)N[C@@H](CCCN=C(N)N)C(=O)N[C@@H](Cc1c[nH]c2ccccc12)C(=O)N[C@@H](CCCCN)C(=O)NCC(=O)N1CCC[C@H]1C(=O)N[C@H](C(N)=O)C(C)C (Ac-[Nle]DH[dF]RWKGPV-NH2) | 1 | 10
CCCC[C@H](NC(C)=O)C(=O)N[C@@H](CC(=O)O)C(=O)N[C@@H](Cc1c[nH]cn1)C(=O)N[C@H](Cc1ccccc1)C(=O)N[C@@H](CCCN=C(N)N)C(=O)N[C@@H](Cc1c[nH]c2ccccc12)C(=O)N[C@@H](CCN)C(N)=O | 0.9 | 50
CCCC[C@H](NC(C)=O)C(=O)N[C@@H](CC(=O)O)C(=O)N[C@@H](Cc1c[nH]cn1)C(=O)N[C@H](Cc1ccccc1)C(=O)N[C@@H](CCCN=C(N)N)C(=O)N[C@@H](Cc1c[nH]c2ccccc12)C(=O)NCC(N)=O | 0.1 | 8
CCCC[C@H](NC(=O)[C@H](CO)NC(=O)[C@H](Cc1ccc(O)cc1)NC(=O)[C@H](CO)NC(C)=O)C(=O)N[C@@H](CC(=O)O)C(=O)N[C@@H](Cc1c[nH]cn1)C(=O)N[C@H](Cc1ccccc1)C(=O)N[C@@H](CCCN=C(N)N)C(=O)N[C@@H](Cc1c[nH]c2ccccc12)C(=O)N[C@@H](CCCCN)C(=O)NCC(=O)N1CCC[C@H]1C(=O)N[C@H](C(N)=O)C(C)C (Ac-SYS[Nle]DH[dF]RWKGPV-NH2) | 9 | 8
CCCC[C@H](NC(C)=O)C(=O)N[C@@H](CCC(=O)O)C(=O)N[C@@H](Cc1c[nH]cn1)C(=O)N[C@@H](Cc1ccccc1)C(=O)N[C@@H](CCCN=C(N)N)C(=O)N[C@@H](Cc1c[nH]c2ccccc12)C(=O)N[C@@H](CCCCN)C(N)=O | 0.001 | 0.08
CCCC[C@H](NC(C)=O)C(=O)N[C@@H](CCC(=O)O)C(=O)N[C@@H](Cc1c[nH]cn1)C(=O)N[C@H](Cc1ccccc1)C(=O)N[C@@H](CCCN=C(N)N)C(=O)N[C@@H](Cc1c[nH]c2ccccc12)C(=O)N[C@@H](CCCCN)C(=O)NCC(=O)N1CCC[C@H]1C(=O)N[C@H](C(N)=O)C(C)C (Ac-[Nle]EH[dF]RWKGPV-NH2) | 0.8 | 8
CCCC[C@H](NC(C)=O)C(=O)N[C@@H](CC(=O)O)C(=O)N[C@@H](Cc1c[nH]cn1)C(=O)N[C@@H](Cc1ccccc1)C(=O)N[C@@H](CCCN=C(N)N)C(=O)N[C@@H](Cc1c[nH]c2ccccc12)C(=O)N[C@@H](CCCCN)C(N)=O |  | 0.08
CCCC[C@H](NC(C)=O)C(=O)N[C@@H](CCC(=O)O)C(=O)N[C@@H](Cc1c[nH]cn1)C(=O)N[C@H](Cc1ccccc1)C(=O)N[C@@H](CCCN=C(N)N)C(=O)N[C@@H](Cc1c[nH]c2ccccc12)C(=O)N[C@@H](CCCCN)C(N)=O | 0.2 | 8
CCCC[C@H](NC(=O)[C@H](CO)NC(=O)[C@H](Cc1ccc(O)cc1)NC(=O)[C@H](CO)NC(C)=O)C(=O)N[C@@H](CCC(=O)O)C(=O)N[C@@H](Cc1c[nH]cn1)C(=O)N[C@H](Cc1ccccc1)C(=O)N[C@@H](CCCN=C(N)N)C(=O)N[C@@H](Cc1c[nH]c2ccccc12)C(=O)N[C@@H](CCCCN)C(=O)NCC(=O)N1CCC[C@H]1C(=O)N[C@H](C(N)=O)C(C)C (Ac-SYS[Nle]EH[dF]RWKGPV-NH2) | 6 | 8
CCCC[C@H](NC(C)=O)C(=O)N[C@@H](CC(=O)O)C(=O)N[C@@H](Cc1c[nH]cn1)C(=O)N[C@H](Cc1ccccc1)C(=O)N[C@@H](CCCN=C(N)N)C(=O)N[C@@H](Cc1c[nH]c2ccccc12)C(=O)N[C@@H](CCCCN)C(N)=O |  | 8
CCCC[C@H](NC(C)=O)C(=O)N[C@@H](CCC(=O)O)C(=O)N[C@@H](Cc1c[nH]cn1)C(=O)N[C@H](Cc1ccccc1)C(=O)N[C@@H](CCCN=C(N)N)C(=O)N[C@@H](Cc1c[nH]c2ccccc12)C(=O)N[C@@H](CCN)C(N)=O | 0.9 | 10
CCCC[C@H](NC(C)=O)C(=O)N[C@@H](CC(=O)O)C(=O)N[C@@H](Cc1c[nH]cn1)C(=O)N[C@H](Cc1ccccc1)C(=O)N[C@@H](CCCN=C(N)N)C(=O)N[C@@H](Cc1c[nH]c2ccccc12)C(=O)N[C@@H](CN)C(N)=O | 0.2 | 8
